According to ChEMBL document CHEMBL4610110, “Targeting mPGES-1 by a Combinatorial Approach: Identification of the Aminobenzothiazole Scaffold to Suppress PGE2 Levels” (ACS Med Chem Lett, 2020):
Activity calls are given as the source filed them. No cut-off for these calls is given here.

Key:
[1] = biological target: T1, Prostaglandin E synthase (Homo sapiens) (UniProt O14684); experiment: Inhibition of mPGES1 in human A549 cells assessed as reduction in IL-1beta induced PGE2 release by measuring residual activity at 10 uM using PGH2 as substrate preincubated for 15 mins followed by substrate addition and measured after 1 min by RP-UV-HPLC analysis relative to control; type: cell-based
T1 sequence (whole entry): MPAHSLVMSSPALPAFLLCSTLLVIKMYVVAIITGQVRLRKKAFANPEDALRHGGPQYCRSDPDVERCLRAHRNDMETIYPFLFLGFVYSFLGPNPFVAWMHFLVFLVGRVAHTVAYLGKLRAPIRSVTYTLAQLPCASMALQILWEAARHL
Summary of the method: (§1)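 The enzyme source was microsomes from IL-1β-stimulated A549 cells in a cell-free assay. The read-out was enzymatic conversion of PGH2 (20 μM) to PGE2.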

Prostaglandin E synthase = biological target: T2, Prostaglandin E synthase (Homo sapiens, UniProt O14684); experiment: Inhibition of mPGES1 in human A549 cells assessed as reduction in IL-1beta induced PGE2 release using PGH2 as substrate preincubated for 15 mins followed by substrate addition and measured after 1 min by RP-UV-HPLC analysis; type: cell-based; summary of the method: as §1
T2 sequence (O14684 whole entry): T1 sequence (whole entry)

[2] = biological target: T1, Prostaglandin E synthase (Homo sapiens); experiment: Inhibition of mPGES1 in human A549 cells assessed as reduction in IL-1beta induced PGE2 release incubated for 24 hrs by ELISA; type: cell-based
Summary of the method: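 A549 cells were incubated for 24 h at 5 or 10 μM in medium with 1% FBS and 10 ng/mL IL-1β. PGE2 released into the medium was quantified by ELISA against DMSO vehicle-treated cells. Values are mean ± SEM (pg/mL) of two independent experiments.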

A549 [3] = experiment: Antiproliferative activity against human A549 cells assessed as inhibition of cell viability incubated for 24 hrs by MTT assay; type: functional, cell-based; conditions: A549, 24 h
Summary of the method: (§2)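 A549 cells were exposed to test compounds in an MTT viability assay (5–100 μM for the 48 h and 72 h exposures). IC50 is the mean ± S.D. of single determinations from three independent experiments.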

A549 [4] = experiment: Antiproliferative activity against human A549 cells assessed as inhibition of cell viability incubated for 48 hrs by MTT assay; type: functional, cell-based; conditions: A549, 48 h; summary of the method: as §2
A549 [5] = experiment: Antiproliferative activity against human A549 cells assessed as inhibition of cell viability incubated for 72 hrs by MTT assay; type: functional, cell-based; conditions: A549, 72 h; summary of the method: as §2
A549 [6] = experiment: Induction of cell cycle arrest in human A549 cells assessed as accumulation at G2/M phase at 30 uM incubated for 72 hrs by propidium iodide staining based flow cytometric analysis; type: functional
Summary of the method: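 A549 cells were treated at several concentrations for 48 or 72 h, then stained for DNA with propidium iodide. Cell-cycle phase percentages were read by flow cytometry. Values are means ± SEM of two independent experiments, each run in triplicate.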

A549 [7] = experiment: Induction of programmed cell death in human A549 cells assessed as accumulation at subG0/G1 phase at 20 to 30 uM incubated for 48 hrs by propidium iodide staining based flow cytometric analysis relative to control; type: functional
Summary of the method: (§3)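 A549 human lung epithelial cancer cells were exposed to compound at several concentrations for 48 or 72 h. DNA was then stained with propidium iodide, and the percentage of cells in each cycle phase was measured by flow cytometry. The hypodiploid subG0/G1 fraction was read as cell death. Values are mean ± SEM of two independent experiments, each run in triplicate.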

A549 [8] = experiment: Induction of programmed cell death in human A549 cells assessed as accumulation at subG0/G1 phase at 20 to 30 uM incubated for 72 hrs by propidium iodide staining based flow cytometric analysis relative to control; type: functional; summary of the method: as §3

Activity [1] [%] | SMILES | IC50 (Prostaglandin E synthase) [µM] | inhibition [2] | IC50 (A549 [3]) [µM] | IC50 (A549 [4]) [µM] | IC50 (A549 [5]) [µM] | further results
– | Cc1cc(C)c(C(=O)Nc2nc3cc(-c4cccc(C(N)=O)c4)ccc3s2)o1 | – | – | – | – | – | inhibition [1]: inactive
> 30 | O=C(Nc1nc2cc(-c3cccc(CO)c3)ccc2s1)c1ccccc1Br | – | – | – | – | – | –
> 30 | O=C(Nc1nc2cc(-c3cccc(CO)c3)ccc2s1)c1ccc(F)cc1Cl | – | – | – | – | – | –
– | O=C(Nc1nc2ccc(-c3cccc(CO)c3)cc2s1)c1ccccc1Br | 0.7 | Dose-dependent effect | 97.5 | 57.5 | 18.1 | Activity (A549 [6]): Active; Activity (A549 [7]): 5%; Activity (A549 [8]): 18%
– | NC(=O)c1cccc(-c2ccc3sc(NC(=O)c4ccc(F)cc4C(F)(F)F)nc3c2)c1 | 1.7 | Dose-dependent effect | 98.3 | 50.6 | 19.2 | Activity (A549 [7]): 6%; Activity (A549 [8]): 7%
– | NC(=O)c1cccc(-c2ccc3sc(NC(=O)c4c(Cl)cccc4Cl)nc3c2)c1 | – | – | – | – | – | inhibition [1]: inactive
– | Cc1cc(C)c(C(=O)Nc2nc3ccc(-c4cccc(CO)c4)cc3s2)o1 | 2.6 | Dose-dependent effect | 95 | 63.2 | 55.2 | –
> 30 | Cc1cc(C)c(C(=O)Nc2nc3cc(-c4cccc(CO)c4)ccc3s2)o1 | – | – | – | – | – | –
– | O=C1OC(O)C(c2cc3ccccc3s2)=C1Br (stereo unspecified) | – | – | 98.5 | 12.5 | 9.1 | –
– | O=C(Nc1nc2ccc(-c3cccc(CO)c3)cc2s1)c1ccc(F)cc1Cl | 1.4 | Dose-dependent effect | 98.2 | 71.4 | 28.5 | Activity (A549 [7]): inactive; Activity (A549 [8]): inactive
> 30 | O=C(Nc1nc2cc(-c3cccc(CO)c3)ccc2s1)c1c(Cl)cccc1Cl | – | – | – | – | – | –
